Paper PMC9116722 (Cancer chemotherapy and pharmacology, 2022)

What was measured:
[1] = phase 3 maintenance trials ref 25-27; cited from earlier work
[2] = Non-compartmental pharmacokinetics; type: in vivo, human
Outline: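 Patients took oral drug twice daily, continuously, at 50–500 mg BID. Plasma parent drug and active metabolite M8 were measured by a validated assay. Parameters were derived non-compartmentally on day 1 and reported as geometric mean (SD). Accumulation indices for Cmax and AUC0–8 were compared with theoretical values from D1 half-lives. Dose proportionality was tested on day-1 Cmax and AUC0-inf (95% CI of coefficient including 1).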

sporadic ovarian cancer = sporadic ovarian cancer ref 43; cited from earlier work
[3] = metabolite M8, geometric mean (SD)

NC(=O)c1cccc2cn(-c3ccc([C@@H]4CCCNC4)cc3)nc12 [niraparib]
grade 3 or 4 anemia [1]: 25%

CNCc1ccc(-c2[nH]c3cc(F)cc4c3c2CCNC4=O)cc1 [rucaparib]
grade 3 or 4 anemia [1]: 19%

CC1(c2nc3c(C(N)=O)cccc3[nH]2)CCC(=O)N1 (stereo not drawn) [M8]
M8/ABT-888 metabolic ratio, AUC0-inf ([2]; day 1): 0.21 (1.9)
M8/ABT-888 metabolic ratio, Cmax ([2]; day 1): 0.11 (1.8)
theoretical accumulation index ([2]; metabolite M8, from D1 half-lives, geometric mean (SD)): 1.51 (1.25)
accumulation index for AUC0–8 [2, 3]: 1.59 (1.41)
accumulation index for Cmax [2, 3]: 1.51 (1.34)

O=C(c1cc(Cc2n[nH]c(=O)c3ccccc23)ccc1F)N1CCN(C(=O)C2CC2)CC1 [olaparib]
patients with objective responses (sporadic ovarian cancer): 24%
grade 3 or 4 anemia [1]: 19%
